Assay results gathered from unrelated publications.
Compare with care: the assays were run in different laboratories.
Target: Acetylcholinesterase (ache, Electrophorus electricus, UniProt O42275)
Effect on: enzyme activity
Mode: inhibitor

| Structure (SMILES) | test | setting | IC50 [µM] |
| --- | --- | --- | --- |
| O=C(NCCN1CCN(Cc2ccccc2)CC1)c1cc2ccccc2o1 | Ellman | – | 18.5 |
| CCOc1ccc(C=NNC(=S)NCC(=O)c2ccc(-c3ccccc3)cc2)cc1 | Ellman | – | 460 |
| CC=C1[C@H]2C=C(C)C[C@]1(N)c1cc(O)c(=O)[nH]c1C2 | Ellman | – | 0.53 |
| Cc1c(C(=O)[C@H]2[C@H](c3c[nH]c4ccccc34)[C@H]3CSCN3[C@]23C(=O)Nc2cc(Cl)ccc23)cnn1-c1ccccc1 | Ellman | – | > 100 |
| O=C(NNS(=O)(=O)c1ccc(Br)cc1)C(=O)NNS(=O)(=O)c1ccc(Br)cc1 | Ellman | with preincubation | 3.28 |
| CC=C1[C@H]2C=C(C)C[C@]1(N)c1cc(OCCC)c(=O)[nH]c1C2 | Ellman | – | 10.2 |
| COc1cc2c(cc1OC)CN(S(=O)(=O)CCc1cn(-c3cnc4ccccc4c3)nn1)CC2 | Ellman | – | 0.028 |
| O=C(CNC(=S)NN=Cc1ccc([N+](=O)[O-])cc1)c1ccc(Cl)cc1 | Ellman | – | 340 |
| CC=C1[C@H]2C=C(C)C[C@]1(N)c1cc(OCCCC)c(=O)[nH]c1C2 | Ellman | – | 110 |
| CC(C)=CCC/C(C)=C/COc1cc(O)cc(O)c1C(=O)c1ccccc1 | – | – | 192 |
| CC=C1[C@H]2C=C(C)C[C@]1(N)c1cc(OCC)c(=O)[nH]c1C2 | Ellman | – | 0.22 |
| Cc1c(C(=O)[C@H]2[C@H](c3cn(C)c4ccccc34)[C@H]3CSCN3[C@]23C(=O)Nc2cc(Cl)ccc23)cnn1-c1ccccc1 | Ellman | – | > 100 |
| COc1cccc2cc(C(=O)NCCN3CCN(Cc4ccccc4)CC3)oc12 | Ellman | – | 4 |
| Cc1c(C(=O)[C@H]2[C@H](c3c[nH]c4ccc(Br)cc34)CN(C)[C@]23C(=O)Nc2cc(Cl)ccc23)cnn1-c1ccccc1 | Ellman | – | 27.8 |
| C#CCNc1nc(NCCCC2CCN(Cc3ccccc3)CC2)c(C#N)cc1C#N | Ellman | – | 0.0047 |
| CC1(C)O[C@H]2CC(=O)OC[C@]23[C@H]2CC[C@@]4(C)[C@H](c5ccoc5)OC(=O)[C@H]5O[C@]54[C@]2(C)C(=O)C[C@@H]13 | Ellman | – | 1060 |
| CC=C1[C@H]2C=C(C)C[C@]1(N)c1cc(N)c(=O)[nH]c1C2 | Ellman | – | 0.32 |
| C#CCN(C)c1nc(NCCCCC2CCN(Cc3ccccc3)CC2)c(C#N)c(-c2ccccc2)c1C#N | Ellman | – | 0.023 |
| O=C(NCCN1CCN(Cc2ccccc2)CC1)c1cc2cccc(O)c2o1 | Ellman | – | 20 |
| CC=C1[C@H]2C=C(C)C[C@]1(N(C)C)c1ccc(=O)[nH]c1C2 | Ellman | – | 0.61 |
| Cc1c(C(=O)[C@H]2[C@H](c3c[nH]c4ccc(Br)cc34)[C@H]3CSCN3[C@]23C(=O)Nc2ccc([N+](=O)[O-])cc23)cnn1-c1ccccc1 | Ellman | – | 24.1 |
